Calls of active or inactive are those of the source. The calls are words filed in the database; no cut-off is given here.
Columns and labels:
Vero = assay: Cytotoxicity against african green monkey Vero cells after 48 hrs by MTT assay; format: cell-based; details: chlorocebus sabaeus
How it was run: (§1)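 Cells seeded at 10,000 per well and exposed to increasing compound concentrations for 48 h. After a PBS wash, MTT (2.5 mg/mL) was added for 6 h at 37 °C, then detergent (10% NP-40, 4 mM HCl), and absorbance was read at 570 nm. LC50 is the concentration causing 50% cell death. Values are means of three independent experiments.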

HEK293 [1] = assay: Cytotoxicity against HEK293 cells after 48 hrs by MTT assay; format: functional; details: Homo sapiens, HEK293, 48 h; read-out: LC50 (the source's name); how it was run: as §1
[2] = Retention time of the compound by HPLC method; format: physicochemical
HEK293 [3] = assay: Reduction in NFkappaB expression in p53 deficient HEK293 cells at LC50 level after 48 hrs by Western blot method; format: functional, cell-based; details: Homo sapiens
HEK293 [4] = assay: Induction of cell death in HEK293 cells at 15 to 20 uM after 48 hrs by DAPI staining based fluorescence microscopy; format: functional; details: Homo sapiens
HEK293 [5] = assay: Induction of apoptosis in HEK293 cells at 15 uM after 48 hrs by propidium iodide staining based flow cytometry (reference value: 24.26 +/- 0.8%); format: functional, Homo sapiens
HEK293 [6] = assay: Induction of cell cycle arrest in HEK293 cells assessed as accumulation at G2/M phase at 20 uM after 48 hrs by propidium iodide staining based flow cytometry (reference value: 2.63 +/- 0.7%); format: functional, Homo sapiens
HEK293 [7] = assay: Induction of cell cycle arrest in HEK293 cells assessed as accumulation at G1 phase at 5 uM after 48 hrs by propidium iodide staining based flow cytometry (reference value: 53.21 +/- 0.8%); format: functional, Homo sapiens
[8] = Cytotoxicity against human MCF10A cells after 48 hrs by MTT assay; format: cell-based; details: mcf-10a; how it was run: as §1
HEK293 [9] = assay: Increase in caspase-3 expression in HEK293 cells at LC50 level after 48 hrs by immunocytochemistry; format: functional, cell-based; details: Homo sapiens
HEK293 [10] = assay: Induction of cell cycle arrest in HEK293 cells assessed as accumulation at G2/M phase at 15 uM after 48 hrs by propidium iodide staining based flow cytometry (reference value: 2.63 +/- 0.7%); format: functional, Homo sapiens
HEK293 [11] = assay: Induction of cell cycle arrest in HEK293 cells assessed as accumulation at S phase at 15 uM after 48 hrs by propidium iodide staining based flow cytometry (reference value: 19.9 +/- 0.5%); format: functional, Homo sapiens
HEK293 [12] = assay: Reduction in Bcl-xL expression in p53 deficient HEK293 cells at LC50 level after 48 hrs by Western blot method; format: functional, cell-based; details: Homo sapiens
HEK293 [13] = assay: Increase in p53 expression in HEK293 cells at LC50 level after 48 hrs by Western blot method; format: functional, cell-based; details: Homo sapiens
[14] = target: T1, Nuclear factor NF-kappa-B complex (Homo sapiens) (UniProt Q00653+P19838+Q04206); assay: Inhibition of NFkappaB (unknown origin) expressed in HEK293 cells assessed as reduction in transcriptional activity after 48 hrs by luciferase reporter gene assay; format: cell-based
How it was run: (§2)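 HEK-293 at 70% confluence transfected by calcium phosphate with NF-kB luciferase ([…]) and b-Gal ([…]) plasmids, 6–8 h, then fresh serum medium 12 h; treated 48 h, lysed, luciferase read and normalized to b-galactosidase. Three independent experiments.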

HEK293 [15] = assay: Induction of apoptosis in HEK293 cells at 5 uM after 48 hrs by propidium iodide staining based flow cytometry (reference value: 24.26 +/- 0.8%); format: functional, Homo sapiens
HEK293 [16] = assay: Induction of cell cycle arrest in HEK293 cells assessed as accumulation at S phase at 5 uM after 48 hrs by propidium iodide staining based flow cytometry (reference value: 19.9 +/- 0.5%); format: functional, Homo sapiens
HEK293 [17] = assay: Increase in PARP cleavage in p53 deficient HEK293 cells at LC50 level after 48 hrs by Western blot method; format: functional, cell-based; details: Homo sapiens
HEK293 [18] = assay: Induction of apoptosis in HEK293 cells at 20 uM after 48 hrs by propidium iodide staining based flow cytometry relative to untreated control; format: functional, Homo sapiens
[19] = target: T1, Nuclear factor NF-kappa-B complex (Homo sapiens); assay: Inhibition of NFkappaB (unknown origin) expressed in HEK293 cells assessed as reduction in transcriptional activity at 10 uM after 48 hrs by luciferase reporter gene assay; format: cell-based; how it was run: as §2
HEK293 [20] = assay: Increase in PARP cleavage in HEK293 cells at LC50 level after 48 hrs by Western blot method; format: functional, cell-based; details: Homo sapiens
HEK293 [21] = assay: Induction of cell cycle arrest in HEK293 cells assessed as accumulation at G2/M phase at 10 uM after 48 hrs by propidium iodide staining based flow cytometry (reference value: 2.63 +/- 0.7%); format: functional, Homo sapiens
MCF7 = assay: Cytotoxicity against human MCF7 cells after 48 hrs by MTT assay; format: functional; details: MCF7, 48 h, read-out: LC50 (the source's name); how it was run: as §1
HEK293 [22] = assay: Increase in Bax expression in HEK293 cells at LC50 level after 48 hrs by Western blot method; format: functional, cell-based; details: Homo sapiens
HEK293 [23] = assay: Induction of cell cycle arrest in HEK293 cells assessed as accumulation at S phase at 20 uM after 48 hrs by propidium iodide staining based flow cytometry (reference value: 19.9 +/- 0.5%); format: functional, Homo sapiens
HEK293 [24] = assay: Induction of apoptosis in HEK293 cells assessed as apoptotic nuclei formation at 10 uM after 48 hrs by DAPI staining based fluorescence microscopy; format: functional, cell-based; details: Homo sapiens
HEK293 [25] = assay: Induction of cell cycle arrest in HEK293 cells assessed as accumulation at S phase at 10 uM after 48 hrs by propidium iodide staining based flow cytometry (reference value: 19.9 +/- 0.5%); format: functional, Homo sapiens
HEK293 [26] = assay: Induction of cell cycle arrest in HEK293 cells assessed as accumulation at G1 phase at 10 uM after 48 hrs by propidium iodide staining based flow cytometry (reference value: 53.21 +/- 0.8%); format: functional, Homo sapiens
HEK293 [27] = assay: Induction of cell cycle arrest in HEK293 cells assessed as accumulation at G1 phase at 15 uM after 48 hrs by propidium iodide staining based flow cytometry (reference value: 53.21 +/- 0.8%); format: functional, Homo sapiens
HEK293 [28] = assay: Induction of apoptosis in HEK293 cells at 20 uM after 48 hrs by propidium iodide staining based flow cytometry (reference value: 24.26 +/- 0.8%); format: functional, Homo sapiens
HEK293 [29] = assay: Induction of apoptosis in HEK293 cells at 10 uM after 48 hrs by propidium iodide staining based flow cytometry (reference value: 24.26 +/- 0.8%); format: functional, Homo sapiens
[30] = Binding affinity to GC-28 DNA (unknown origin) minor groove by DAPI staining based spectrophotometry
How it was run: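 DAPI–DNA complex fluorescence read at 460 nm emission band; test compound added to the preformed complex and loss of fluorescence followed.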

HEK293 [31] = assay: Reduction in Bcl-xL expression in HEK293 cells at LC50 level after 48 hrs by Western blot method; format: functional, cell-based; details: Homo sapiens
HEK293 [32] = assay: Induction of apoptosis in HEK293 cells at 5 to 20 uM after 48 hrs by DAPI staining based fluorescence microscopy; format: functional, cell-based; details: Homo sapiens
HEK293 [33] = assay: Reduction in NFkappaB expression in HEK293 cells at LC50 level after 48 hrs by Western blot method; format: functional, cell-based; details: Homo sapiens
HEK293 [34] = assay: Induction of cell cycle arrest in HEK293 cells assessed as accumulation at G1 phase at 20 uM after 48 hrs by propidium iodide staining based flow cytometry (reference value: 53.21 +/- 0.8%); format: functional, Homo sapiens
HEK293 [35] = assay: Induction of cell cycle arrest in HEK293 cells assessed as accumulation at G2/M phase at 5 uM after 48 hrs by propidium iodide staining based flow cytometry (reference value: 2.63 +/- 0.7%); format: functional, Homo sapiens
HEK293 [36] = assay: Increase in p53 expression in p53 deficient HEK293 cells at LC50 level after 48 hrs by Western blot method; format: functional, cell-based; details: Homo sapiens
HEK293 [37] = assay: Increase in Bax expression in p53 deficient HEK293 cells at LC50 level after 48 hrs by Western blot method; format: functional, cell-based; details: Homo sapiens

T1 sequence (P19838 whole entry, looked up): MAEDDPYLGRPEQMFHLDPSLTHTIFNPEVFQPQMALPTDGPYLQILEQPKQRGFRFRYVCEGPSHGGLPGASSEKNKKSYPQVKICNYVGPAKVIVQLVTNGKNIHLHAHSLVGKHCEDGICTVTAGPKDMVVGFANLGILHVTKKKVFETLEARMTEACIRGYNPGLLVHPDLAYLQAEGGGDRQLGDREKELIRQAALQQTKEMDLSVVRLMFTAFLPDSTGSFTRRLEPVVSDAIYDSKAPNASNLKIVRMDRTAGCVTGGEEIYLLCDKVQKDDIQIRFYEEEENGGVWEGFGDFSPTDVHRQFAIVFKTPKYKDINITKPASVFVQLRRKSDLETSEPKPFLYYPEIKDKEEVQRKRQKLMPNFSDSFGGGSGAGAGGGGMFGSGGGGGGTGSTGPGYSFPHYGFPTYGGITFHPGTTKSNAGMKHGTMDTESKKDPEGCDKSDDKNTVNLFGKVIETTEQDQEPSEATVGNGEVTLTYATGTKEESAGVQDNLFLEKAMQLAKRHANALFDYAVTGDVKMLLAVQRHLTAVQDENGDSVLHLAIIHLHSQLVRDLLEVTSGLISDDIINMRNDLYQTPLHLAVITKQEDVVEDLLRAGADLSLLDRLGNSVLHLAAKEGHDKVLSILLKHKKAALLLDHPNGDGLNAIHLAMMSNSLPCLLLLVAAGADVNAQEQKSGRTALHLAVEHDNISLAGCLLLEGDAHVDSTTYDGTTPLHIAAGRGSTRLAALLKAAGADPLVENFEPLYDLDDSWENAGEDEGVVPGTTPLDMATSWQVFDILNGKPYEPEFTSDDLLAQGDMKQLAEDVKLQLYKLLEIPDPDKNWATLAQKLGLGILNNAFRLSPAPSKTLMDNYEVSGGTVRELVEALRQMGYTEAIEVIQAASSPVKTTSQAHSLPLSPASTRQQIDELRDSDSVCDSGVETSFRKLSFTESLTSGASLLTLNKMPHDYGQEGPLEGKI
T1 sequence (Q00653 whole entry, looked up): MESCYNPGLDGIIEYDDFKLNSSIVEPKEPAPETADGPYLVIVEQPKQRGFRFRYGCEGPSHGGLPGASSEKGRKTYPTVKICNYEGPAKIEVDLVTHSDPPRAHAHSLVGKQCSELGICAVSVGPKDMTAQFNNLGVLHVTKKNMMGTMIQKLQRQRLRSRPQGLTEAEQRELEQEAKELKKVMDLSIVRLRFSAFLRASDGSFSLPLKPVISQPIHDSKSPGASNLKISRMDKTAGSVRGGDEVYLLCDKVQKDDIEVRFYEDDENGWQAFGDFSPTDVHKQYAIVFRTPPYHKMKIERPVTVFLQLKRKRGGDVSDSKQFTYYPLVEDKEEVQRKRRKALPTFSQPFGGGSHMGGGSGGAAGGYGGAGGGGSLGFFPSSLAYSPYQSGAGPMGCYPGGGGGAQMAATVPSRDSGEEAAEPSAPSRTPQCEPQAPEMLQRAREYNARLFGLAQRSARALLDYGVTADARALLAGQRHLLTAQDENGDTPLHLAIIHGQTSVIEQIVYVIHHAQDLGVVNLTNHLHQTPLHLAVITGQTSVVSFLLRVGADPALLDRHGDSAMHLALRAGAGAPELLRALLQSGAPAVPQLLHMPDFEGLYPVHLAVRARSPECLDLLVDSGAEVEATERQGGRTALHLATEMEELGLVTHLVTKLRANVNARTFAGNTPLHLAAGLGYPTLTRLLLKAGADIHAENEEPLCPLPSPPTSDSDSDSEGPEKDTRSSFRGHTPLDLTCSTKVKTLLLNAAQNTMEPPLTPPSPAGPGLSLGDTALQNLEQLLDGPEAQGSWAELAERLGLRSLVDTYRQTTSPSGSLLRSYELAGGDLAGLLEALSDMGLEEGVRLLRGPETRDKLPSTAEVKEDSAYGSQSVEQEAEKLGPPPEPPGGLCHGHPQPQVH
T1 sequence (Q04206 whole entry, looked up): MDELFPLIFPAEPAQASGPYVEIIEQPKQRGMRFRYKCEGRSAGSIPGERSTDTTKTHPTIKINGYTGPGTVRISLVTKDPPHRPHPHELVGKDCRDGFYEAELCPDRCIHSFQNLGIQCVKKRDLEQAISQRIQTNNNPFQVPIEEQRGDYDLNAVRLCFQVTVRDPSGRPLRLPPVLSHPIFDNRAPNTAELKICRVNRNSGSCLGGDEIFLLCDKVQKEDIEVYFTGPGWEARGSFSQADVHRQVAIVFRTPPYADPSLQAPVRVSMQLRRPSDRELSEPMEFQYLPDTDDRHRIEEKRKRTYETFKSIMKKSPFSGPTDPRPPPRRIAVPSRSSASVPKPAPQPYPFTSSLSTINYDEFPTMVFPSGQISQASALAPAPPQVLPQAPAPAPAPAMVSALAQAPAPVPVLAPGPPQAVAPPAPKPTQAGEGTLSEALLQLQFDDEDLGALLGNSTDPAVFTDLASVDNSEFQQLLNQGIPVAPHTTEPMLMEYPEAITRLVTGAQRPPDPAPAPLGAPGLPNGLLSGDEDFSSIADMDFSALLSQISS

C[C@]1(CO)[C@H]2CC[C@@]3(CO3)[C@@H](C/C=C3/C(=O)OC[C@H]3OC(=O)CCl)[C@]2(C)CC[C@H]1O
LC50 (Vero): 37 µM
CC50 (HEK293 [1]): 31 µM
Retention_time [2]: 37.1 min

C[C@]1(CO)[C@H]2CC[C@]3(CO3)[C@@H](C/C=C3/C(=O)OC[C@H]3OC(=O)CBr)[C@]2(C)CC[C@H]1O
LC50 (Vero): 32 µM
CC50 (HEK293 [1]): 24 µM
Retention_time [2]: 27.2 min

C[C@]1(CO)[C@H]2CC[C@@]3(CO3)[C@@H](C/C=C3/C(=O)OC[C@H]3OC(=O)CI)[C@]2(C)CC[C@H]1O
Activity (HEK293 [3]): inactive
Activity (HEK293 [4]): Active
Activity (HEK293 [5]): 79.55%
LC50 (Vero): 30 µM
Activity (HEK293 [6]): 0.52%
Activity (HEK293 [7]): 25.38%
LC50 [8]: > 40 µM
Activity (HEK293 [9]): Active
Activity (HEK293 [10]): 1.31%
Activity (HEK293 [11]): 4.63%
Activity (HEK293 [12]): inactive
Activity (HEK293 [13]): Active
inhibition [14]: Dose-dependent effect
Activity (HEK293 [15]): 62.05%
Activity (HEK293 [16]): 9.87%
Activity (HEK293 [17]): inactive
fold change (FC) (HEK293 [18]): >6
fold change (FC) [19]: 5
Activity (HEK293 [20]): Active
Activity (HEK293 [21]): 1.41%
CC50 (HEK293 [1]): 12 µM
CC50 (MCF7): 7 µM
Activity (HEK293 [22]): Active
Activity (HEK293 [23]): 1.18%
Activity (HEK293 [24]): Active
Activity (HEK293 [25]): 4.98%
Activity (HEK293 [26]): 15.61%
Activity (HEK293 [27]): 14.98%
Activity (HEK293 [28]): 92.93%
Activity (HEK293 [29]): 77.99%
Activity [30]: Active
Activity (HEK293 [31]): Active
Retention_time [2]: 31.4 min
Activity (HEK293 [32]): Dose-dependent effect
Activity (HEK293 [33]): Active
Activity (HEK293 [34]): 5.37%
Activity (HEK293 [35]): 2.7%
Activity (HEK293 [36]): inactive
Activity (HEK293 [37]): inactive

C=C1CC[C@@H]2[C@]3(C)COC(C)(C)O[C@@H]3CC[C@@]2(C)[C@@H]1C/C=C1/C(=O)OC[C@H]1OC(=O)CBr
LC50 (Vero): 36 µM
CC50 (HEK293 [1]): 17 µM

C[C@]1(CO)[C@H]2CC[C@@]3(CO3)[C@@H](C/C=C3/C(=O)OC[C@H]3OC(=O)CBr)[C@]2(C)CC[C@H]1O
LC50 (Vero): 29 µM
CC50 (HEK293 [1]): 16 µM
Retention_time [2]: 27.8 min

C[C@]1(CO)[C@H]2CC[C@]3(CO3)[C@@H](C/C=C3/C(=O)OC[C@H]3OC(=O)CI)[C@]2(C)CC[C@H]1O
LC50 (Vero): 42 µM
CC50 (HEK293 [1]): 25 µM
Retention_time [2]: 30.2 min

COc1cc([C@@H]2c3cc4c(cc3[C@@H](O[C@@H]3O[C@@H]5CO[C@@H](C)O[C@H]5[C@H](O)[C@H]3O)[C@H]3COC(=O)[C@H]23)OCO4)cc(OC)c1O [ETOPOSIDE]
LC50 (Vero): 28 µM
CC50 (HEK293 [1]): 18 µM

C=C1CC[C@@H]2[C@](C)(CO)[C@H](O)CC[C@@]2(C)[C@@H]1C/C=C1/C(=O)OC[C@H]1O [ANDROGRAPHOLIDE]
Activity (HEK293 [3]): inactive
LC50 (Vero): < 40 µM
LC50 [8]: > 40 µM
Activity (HEK293 [9]): Active
Activity (HEK293 [12]): inactive
Activity (HEK293 [13]): Active
Activity (HEK293 [17]): inactive
Activity (HEK293 [20]): Active
CC50 (HEK293 [1]): 25 µM
CC50 (MCF7): 16 µM
Activity (HEK293 [22]): Active
Activity (HEK293 [31]): Active
Activity (HEK293 [33]): Active
Activity (HEK293 [36]): inactive
Activity (HEK293 [37]): inactive

O=c1[nH]cc(F)c(=O)[nH]1 [FLUOROURACIL]
CC50 (HEK293 [1]): 25 µM

C[C@]1(CO)[C@H]2CC[C@]3(CO3)[C@@H](C/C=C3/C(=O)OC[C@H]3OC(=O)CCl)[C@]2(C)CC[C@H]1O
LC50 (Vero): 43 µM
CC50 (HEK293 [1]): 18 µM
Retention_time [2]: 36.5 min

C=C1CC[C@@H]2[C@](C)(CO)[C@H](O)CC[C@@]2(C)[C@@H]1C/C=C1/C(=O)OC[C@H]1OC(=O)CCl
LC50 (Vero): 25 µM
CC50 (HEK293 [1]): 20 µM
Retention_time [2]: 23.2 min

C=C1CC[C@@H]2[C@]3(C)COC(C)(C)O[C@@H]3CC[C@@]2(C)[C@@H]1C/C=C1/C(=O)OC[C@H]1OC(=O)CI
LC50 (Vero): 48 µM
CC50 (HEK293 [1]): 20 µM

C=C1CC[C@@H]2[C@]3(C)COC(C)(C)O[C@@H]3CC[C@@]2(C)[C@@H]1C/C=C1/C(=O)OC[C@H]1OC(=O)CCl
LC50 (Vero): 42 µM
CC50 (HEK293 [1]): 19 µM
